From publication PMC9924077 (Cell stem cell, 2022)

What was measured:
hiPSC-CMs = type: cell-based, human; conditions: for apparent risk in this study compared with actual clinical practice: hiPSC-CMs, Torsadogenic safety margin
[1] = risk of TdP arrhythmia at clinical exposures; cited from earlier work
DCM and HCM hiPSC-CMs = type: cell-based, human; conditions: for asystole safety margin versus isogenic control: DCM RBM20 p.R634Q and PLN p.R14del, HCM MYBPC3 p.R943X and TPM1 p.K37E versus isogenic control hiPSC-CMs; for Torsadogenic safety margin in DCM and HCM hiPSC-CMs versus isogenic control: DCM and HCM lines versus HD.15S1 isogenic control
Procedure, shortened: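 Cells were HCM (TPM1, MYBPC3) and DCM (TNNT2, RBM20, PLN) hiPSC-CMs made by Cas9/ssODN knock-in and Sanger-verified, plus isogenic control. They were plated at 25,000/well for ≥4 days, dye-loaded with VF2.1.Cl/Hoechst for 50 min at 37°C, exposed to drug for 15 min at 37°C, and imaged at 33 Hz for 10 s. Design: 8 doses, 3 differentiation batches × 3 technical repeats. CNN arrhythmic/asystolic probability was fitted by binomial glm against log dose, with EC50 and 95% CI.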

[2] = tested on: hiPSC-derived cardiomyocytes; conditions: tested at concentrations exceeding 100 times the free Cmax; cited from earlier work
[3] = healthy donor hiPSC-CMs, 8 concentrations

Row | Compound | apparent risk in this study compared with actual clinical practice (hiPSC-CMs) | CiPA TdP risk classification [1] | asystole safety margin versus isogenic control (DCM and HCM hiPSC-CMs) | other results
1 | Cc1cccc(C)c1OCC(C)N (stereo not drawn) [mexiletine, Mexiletine] | riskier | low-no risk |  | 
2 | COC(=O)C1=C(C)NC(C)=C(C(=O)OC)C1c1ccccc1[N+](=O)[O-] [nifedipine, Nifedipine] |  |  |  | asystole (probability of asystole class, CNN) versus dose (hiPSC-CMs; [3]): dose-dependent induction of asystole
3 | CCCCCCCN(CC)CCCC(O)c1ccc(NS(C)(=O)=O)cc1 (stereo not drawn) [ibutilide, Ibutilide] |  | high | heightened propensity to cause asystole | arrhythmia probability (CNN) versus dose (hiPSC-CMs; [3]): continuous, dose-dependent increase in arrhythmia probability; Torsadogenic safety margin in DCM and HCM hiPSC-CMs versus isogenic control (DCM and HCM hiPSC-CMs): trended towards increased risk
4 | CN(CCOc1ccc(NS(C)(=O)=O)cc1)CCc1ccc(NS(C)(=O)=O)cc1 [dofetilide, Dofetilide] |  |  | heightened propensity to cause asystole | 
5 | Cc1nccn1CC1CCc2c(c3ccccc3n2C)C1=O (stereo not drawn) [ondansetron, Ondansetron] |  | intermediate |  | 
6 | O=C(CCCN1CC=C(n2c(=O)[nH]c3ccccc32)CC1)c1ccc(F)cc1 [droperidol, Droperidol] | riskier | intermediate risk | heightened propensity to cause asystole | Torsadogenic safety margin in DCM and HCM hiPSC-CMs versus isogenic control (DCM and HCM hiPSC-CMs): trended towards increased risk
7 | COc1ccccc1OCC(O)CN1CCN(CC(=O)Nc2c(C)cccc2C)CC1 (stereo not drawn) [ranolazine, Ranolazine] | riskier | low-no risk |  | 
8 | CC(C)COCC(CN(Cc1ccccc1)c1ccccc1)N1CCCC1 (stereo not drawn) [bepridil, Bepridil] | appeared less | high-risk |  | response in hiPSC-derived cardiomyocytes in previous studies [2]: non-arrhythmic responses
